These results are taken from ChEMBL document CHEMBL1136915 (Bioorg Med Chem Lett, 2009).

As a reminder, the inhibition in vivo is the share of the control response that was lost under treatment. For orientation: IC50 means the point on the concentration scale where inhibition reaches its midpoint.

Bounds are passed on as bounds.

For series [1], the system named is Rattus norvegicus. Nature of the series: Antiinflammatory activity against carrageenan-induced rat inflammation model assessed as inhibition of paw edema at 327 umol/kg, po after 3 hrs. It counts as functional. The method, boiled down:
(§1)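 Test compound was given orally to rats at the stated dose (µmol/kg), followed by carrageenan-induced paw edema.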

Series [2] has as its target T1, Prostaglandin G/H synthase 2 (Homo sapiens, UniProt P35354).
T1 sequence (P35354 whole entry): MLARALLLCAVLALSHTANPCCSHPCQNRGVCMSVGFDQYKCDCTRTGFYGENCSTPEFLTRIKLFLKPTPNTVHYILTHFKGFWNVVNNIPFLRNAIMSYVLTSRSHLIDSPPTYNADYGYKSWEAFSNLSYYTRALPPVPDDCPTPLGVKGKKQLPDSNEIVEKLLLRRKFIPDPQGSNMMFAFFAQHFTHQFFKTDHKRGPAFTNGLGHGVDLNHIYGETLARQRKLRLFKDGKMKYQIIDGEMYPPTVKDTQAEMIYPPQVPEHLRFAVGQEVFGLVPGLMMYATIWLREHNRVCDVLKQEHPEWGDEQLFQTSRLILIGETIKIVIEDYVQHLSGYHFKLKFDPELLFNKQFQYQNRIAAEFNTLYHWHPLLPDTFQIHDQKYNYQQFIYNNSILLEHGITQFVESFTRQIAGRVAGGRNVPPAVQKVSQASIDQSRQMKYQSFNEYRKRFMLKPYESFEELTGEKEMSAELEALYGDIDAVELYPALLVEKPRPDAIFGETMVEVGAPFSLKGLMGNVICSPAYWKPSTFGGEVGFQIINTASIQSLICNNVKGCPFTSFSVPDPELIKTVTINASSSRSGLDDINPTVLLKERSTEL
Nature of the series: Inhibition of human COX2 by enzyme immunoassay. The method, boiled down:
(§2)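 COX inhibition was measured in vitro with an enzyme immunoassay kit. IC50 is the mean of two determinations, with deviation from the mean <10%. COX-2 selectivity index = COX-1 IC50/COX-2 IC50.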

The test system of the next series is Serum. In words: Nitric oxide release in rat serum containing phosphate buffer at pH 7.4 incubated at 37 degC after 1.5 hrs. The conditions noted are these: pH 7.4, 1.5 h.
Series [3] concerns the target T2, Prostaglandin G/H synthase 1 (Ovis aries, UniProt P05979).
T2 sequence (P05979 whole entry): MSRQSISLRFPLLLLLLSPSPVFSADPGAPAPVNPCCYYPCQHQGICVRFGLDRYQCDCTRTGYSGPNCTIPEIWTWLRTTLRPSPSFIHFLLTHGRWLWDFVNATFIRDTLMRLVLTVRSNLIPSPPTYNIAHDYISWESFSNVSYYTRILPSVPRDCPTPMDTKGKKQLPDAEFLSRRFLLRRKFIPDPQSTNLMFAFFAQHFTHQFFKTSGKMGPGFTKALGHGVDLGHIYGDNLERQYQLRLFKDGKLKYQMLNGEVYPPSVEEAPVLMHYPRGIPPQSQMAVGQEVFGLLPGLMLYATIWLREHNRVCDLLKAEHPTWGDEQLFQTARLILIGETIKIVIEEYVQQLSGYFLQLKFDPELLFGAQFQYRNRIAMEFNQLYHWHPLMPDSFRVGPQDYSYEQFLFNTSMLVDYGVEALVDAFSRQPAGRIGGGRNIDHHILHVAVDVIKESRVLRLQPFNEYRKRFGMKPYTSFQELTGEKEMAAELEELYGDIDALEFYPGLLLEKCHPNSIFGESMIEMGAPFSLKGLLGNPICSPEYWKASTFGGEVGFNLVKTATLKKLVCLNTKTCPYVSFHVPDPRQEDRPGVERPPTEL
In words: Inhibition of ovine COX1 by enzyme immunoassay. The method, boiled down: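 COX inhibition was measured in vitro with an enzyme immunoassay kit. COX-2 selectivity index = COX-1 IC50/COX-2 IC50.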

Series [4] in a line: Selectivity ratio of IC50 for ovine COX1 to IC50 for human COX2. A digest of the protocol: as §2
Series [5] in a line: Nitric oxide release in phosphate buffer at pH 7.4 incubated at 37 degC after 1.5 hrs. On the set-up: concentration or dose not given beside the values. The conditions noted are these: pH 7.4, 1.5 h.
Series [6] relates to Rattus norvegicus. Nature of the series: Antiinflammatory activity against carrageenan-induced rat inflammation model assessed as inhibition of paw edema at 714 umol/kg, po after 3 hrs. The series is classed as functional. The method, boiled down:
as §1

Series [7] concerns Rattus norvegicus. In words: Antiinflammatory activity against carrageenan-induced rat inflammation model assessed as inhibition of paw edema at 11.7 umol/kg, po after 3 hrs. It counts as functional. The method, boiled down: as §1
Series [8] is described as follows: Nitric oxide release in phosphate buffer containing 5 mM L-cysteine at pH 7.4 incubated at 37 degC after 1.5 hrs. The conditions noted are these: pH 7.4, 1.5 h.
For series [9], the system named is Rattus norvegicus. Nature of the series: Antiinflammatory activity against carrageenan-induced rat inflammation model assessed as inhibition of paw edema at 357 umol/kg, po after 3 hrs. The series is classed as functional. A digest of the protocol:
as §1

Consider `CC(=O)OCO/N=[N+](\[O-])N1CCC[C@H]1COC(=O)C(C)c1ccc(CC(C)C)cc1` (stereo partly drawn), for which the inhibition in vivo at 327 µmol/kg with Rattus norvegicus [1] was determined as 57.1%. Further, the IC50 is 6.4 µM in series [2] and over 100 µM in [3]. In addition, the Activity with Serum worked out at 79.5%; in series [5], 4.4%. Besides, in series [4], the Ratio IC50 was over 15.

With `[Na+].[O-]/N=[N+](\[O-])N1CCC[C@H]1CO`, the Activity in the series with Serum is reported as 84.8%; in series [5], 84.5%.

Regarding `CC(=O)Oc1ccccc1C(=O)O` [ASPIRIN], in the series on Rattus norvegicus [6], the inhibition in vivo at 714 µmol/kg is 50%.

Take `COc1ccc2c(c1)c(CC(=O)O)c(C)n2C(=O)c1ccc(Cl)cc1` [INDOMETHACIN]: the inhibition in vivo at 11.7 µmol/kg in the series on Rattus norvegicus [7] is 50%.

On to `CC(C)Cc1ccc(C(C)C(=O)OC(CO[N+](=O)[O-])CO[N+](=O)[O-])cc1` (stereo not drawn), for which the inhibition in vivo at 327 µmol/kg in the series on Rattus norvegicus [1] was determined as 59.1%. Besides, the IC50 is 1.7 µM in [2] and over 100 µM in series [3]. The Activity in [8] is listed as 6.8%; in series [5], 3.4%. The Ratio IC50 in [4] is over 58.

Take `CC(=O)Oc1ccccc1C(=O)OC(CO[N+](=O)[O-])CO[N+](=O)[O-]`: the inhibition in vivo at 357 µmol/kg in the series on Rattus norvegicus [9] turned out to be 30.5%. Further, the IC50 in series [2] was 7.7 µM; in series [3] it was over 100 µM. The Activity in [8] was 7.8%; in [5], 3.6%. Also, the Ratio IC50 in series [4] is over 13.

As for `CC(C)Cc1ccc(C(C)C(=O)O)cc1` (stereo not drawn) [IBUPROFEN], the inhibition in vivo at 327 µmol/kg in the series with Rattus norvegicus [1] is 50%.

For `CC(=O)OCO/N=[N+](\[O-])N1CCC[C@H]1COC(=O)c1ccccc1OC(C)=O`, the inhibition in vivo at 357 µmol/kg in the series on Rattus norvegicus [9] was determined as 23.7%. Moreover, the half-inhibitory concentration (IC50) in series [2] was 2.2 µM; in series [3], over 100 µM. Moreover, the Activity is reported as 50.6% in the series on Serum and 7.4% in [5]. Also, in [4], the Ratio IC50 is over 45.

On to `COc1ccc2c(c1)c(CC(=O)OC[C@@H]1CCCN1/[N+]([O-])=N/OCOC(C)=O)c(C)n2C(=O)c1ccc(Cl)cc1`, for which the IC50 is 9.3 µM in [2] and over 100 µM in series [3]. The Activity is listed as 80.7% with Serum and 7.9% in series [5]. For the same compound, in the series with Rattus norvegicus [7], the inhibition in vivo at 11.7 µmol/kg was found to be 53.6%. In addition, in series [4], the Ratio IC50 was over 10.

In the case of `O=[N+]([O-])OCC(CO[N+](=O)[O-])O[N+](=O)[O-]` [NITROGLYCERIN], the Activity is listed as 10.1% in series [8] and 2.8% in series [5].

As to `COc1ccc2c(c1)c(CC(=O)OC(CO[N+](=O)[O-])CO[N+](=O)[O-])c(C)n2C(=O)c1ccc(Cl)cc1`, the half-maximal inhibitory concentration (IC50) in [2] was 0.6 µM; in series [3] it was over 100 µM. Also, the inhibition in vivo at 11.7 µmol/kg in the series on Rattus norvegicus [7] worked out at 42.2%. Also, the Activity in series [8] is given as 7.4%; in [5] it was 3.8%. For the same compound, in series [4], the Ratio IC50 was over 166.
